≈ marks a conversion by molar mass, not a printed value. Calls of active or inactive are those of the source. The rule behind the calls is not given here.

Test [1] has as its system Clostridioides difficile. The experiment in a line: Antimicrobial activity against Clostridium difficile NCTC 11204 after 48 hrs. The class given is functional. Particulars: NCTC 11204, 48 h. The method, boiled down: (§1)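 Anaerobes incubated in an anaerobic cabinet for broth MIC determination. Drug-free incubations of the same organisms served as controls. Value is the minimum inhibitory concentration.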

Test [2] concerns Clostridioides difficile. Description: Antimicrobial activity against Clostridium difficile O27 after 48 hrs. Format: functional. The method, boiled down: as §1
Test [3] has as its system Clostridioides difficile. The experiment in a line: Antimicrobial activity against Clostridium difficile Z162 after 48 hrs. The class given is functional. The method, boiled down:
as §1

For test [4], the system named is Clostridioides difficile. Description: Antimicrobial activity against Clostridium difficile Z229 after 48 hrs. The class given is functional. The method, boiled down: as §1
Test [5] relates to Staphylococcus epidermidis. Description: Antimicrobial activity against Staphylococcus epidermidis NCTC 11047 after 24 hrs. Format: functional. The note with it: NCTC 11047, 24 h. The method, boiled down: (§2)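 MIC by dilution in nutrient broth. Anaerobic organisms were incubated in an anaerobic cabinet. Controls were the same organisms incubated without test compound.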
Test [6] has as its system Staphylococcus epidermidis. The experiment in a line: Antimicrobial activity against Staphylococcus epidermidis 9 after 24 hrs. The class given is functional. The procedure, abridged: as §2
For test [7], the system named is Staphylococcus epidermidis. Description: Antimicrobial activity against Staphylococcus epidermidis 4 after 24 hrs. Format: functional. The method, boiled down: as §2
In test [8] the test system is Staphylococcus aureus. The experiment in a line: Antimicrobial activity against Staphylococcus aureus ATCC 6538 after 24 hrs. Particulars: ATCC 6538, 24 h. Format: functional. The method, boiled down:
as §2

Test [9] has as its system Staphylococcus aureus. The experiment in a line: Antimicrobial activity against Staphylococcus aureus H1 after 24 hrs. Format: functional. The procedure, abridged: as §2
For test [10], the system named is Staphylococcus aureus. Description: Antimicrobial activity against Staphylococcus aureus K1 after 24 hrs. The class given is functional. The method, boiled down: as §2
The subject of test [11] is Staphylococcus aureus. Description: Antimicrobial activity against methicillin-resistant Staphylococcus aureus A1 after 24 hrs. The class given is functional. The method, boiled down:
as §2

Test [12] deals with Staphylococcus aureus. The experiment in a line: Antimicrobial activity against methicillin-resistant Staphylococcus aureus C3 after 24 hrs. The class given is functional. The method, boiled down:
as §2

For test [13], the system named is Staphylococcus aureus. Description: Antimicrobial activity against methicillin-resistant Staphylococcus aureus E1 after 24 hrs. The class given is functional. The procedure, abridged: as §2
Test [14] relates to Cutibacterium acnes. The experiment in a line: Antimicrobial activity against Propionibacterium acnes NCTC 737 after 48 hrs. The class given is functional. Particulars: NCTC 737, 48 h. The procedure, abridged: as §2
Test [15] relates to Cutibacterium acnes. Description: Antimicrobial activity against Propionibacterium acnes B5 after 48 hrs. Format: functional. The method, boiled down: as §1
Test [16] concerns Cutibacterium acnes. Description: Antimicrobial activity against Propionibacterium acnes C3 after 48 hrs. Format: functional. The procedure, abridged:
as §2

Test [17] relates to Cutibacterium acnes. Description: Antimicrobial activity against Propionibacterium acnes C5 after 48 hrs. Format: functional. The method, boiled down:
as §2

For a further test, the system named is Bacillus subtilis. The experiment in a line: Antimicrobial activity against Bacillus subtilis. The class given is functional, organism-based.
The test system of the next test is Streptococcus pyogenes. The experiment in a line: Antimicrobial activity against Streptococcus pyogenes. Format: functional, organism-based.
Test [18] concerns Staphylococcus aureus. Description: Antimicrobial activity against Micrococcus pyogenes. The class given is functional, organism-based.
Another test has as its system Escherichia coli. The experiment in a line: Antimicrobial activity against Escherichia coli. The class given is functional, organism-based.
Test [19] concerns Trichophyton mentagrophytes. Description: Antimicrobial activity against Trichophyton mentagrophytes. The class given is functional, organism-based.
A further test deals with Candida albicans. The experiment in a line: Antimicrobial activity against Candida albicans. Format: functional, organism-based.

On to `CC(C)NC(=S)N/N=C/c1ccc([N+](=O)[O-])o1`, for which the minimum inhibitory concentration (MIC) (in general, the least concentration at which growth counts as inhibited) against Clostridioides difficile [1] is greater than 256 µg/mL; with Clostridioides difficile [2], 64 µg/mL (≈ 250 µM); in the test with Clostridioides difficile [3], greater than 256 µg/mL; against Clostridioides difficile [4], 128 µg/mL (≈ 499 µM); in test [5] it was 64 µg/mL (≈ 250 µM); in [6], greater than 256 µg/mL. Moreover, the MIC in [7] is greater than 256 µg/mL; against Staphylococcus aureus [8] it was 64 µg/mL (≈ 250 µM); in the test with Staphylococcus aureus [9], 128 µg/mL (≈ 499 µM); against Staphylococcus aureus [10] it was greater than 256 µg/mL; against Staphylococcus aureus [11], greater than 256 µg/mL; in the test on Staphylococcus aureus [12], greater than 256 µg/mL. Also, the MIC against Staphylococcus aureus [13] is greater than 256 µg/mL; with Cutibacterium acnes [14], 64 µg/mL (≈ 250 µM); with Cutibacterium acnes [15] it was greater than 256 µg/mL; in the test on Cutibacterium acnes [16] it was 32 µg/mL (≈ 125 µM); with Cutibacterium acnes [17], 64 µg/mL (≈ 250 µM).
Consider `CNC(=S)N/N=C/C=C/c1ccco1`, for which the MIC in the test on Clostridioides difficile [1] is greater than 256 µg/mL; with Clostridioides difficile [2] it was 64 µg/mL (≈ 306 µM); in the test with Clostridioides difficile [3], greater than 256 µg/mL; against Clostridioides difficile [4], 128 µg/mL (≈ 612 µM); in [5] it was greater than 256 µg/mL; in [6] it was greater than 256 µg/mL. The MIC was 128 µg/mL (≈ 612 µM) in test [7]; greater than 256 µg/mL with Staphylococcus aureus [8]; greater than 256 µg/mL with Staphylococcus aureus [9]; greater than 256 µg/mL with Staphylococcus aureus [10]; greater than 256 µg/mL against Staphylococcus aureus [11]; greater than 256 µg/mL with Staphylococcus aureus [12]. The minimum inhibitory concentration (MIC) against Staphylococcus aureus [13] was greater than 256 µg/mL; in the test with Cutibacterium acnes [14] it was 32 µg/mL (≈ 153 µM); against Cutibacterium acnes [15], 32 µg/mL (≈ 153 µM); with Cutibacterium acnes [16] it was 16 µg/mL (≈ 76.5 µM); with Cutibacterium acnes [17] it was 1 µg/mL (≈ 4.78 µM).
As to `CNC(=S)N/N=C/C=C/c1ccc([N+](=O)[O-])o1`, the MIC against Clostridioides difficile [1] was found to be 64 µg/mL (≈ 252 µM); in the test with Clostridioides difficile [2], 32 µg/mL (≈ 126 µM); in the test on Clostridioides difficile [3], 32 µg/mL (≈ 126 µM); in the test with Clostridioides difficile [4], 16 µg/mL (≈ 62.9 µM); in test [5] it was 32 µg/mL (≈ 126 µM); in test [6] it was 64 µg/mL (≈ 252 µM). Also, the MIC in test [7] was 32 µg/mL (≈ 126 µM); in the test on Staphylococcus aureus [8], 32 µg/mL (≈ 126 µM); against Staphylococcus aureus [9] it was 16 µg/mL (≈ 62.9 µM); against Staphylococcus aureus [10], greater than 256 µg/mL; with Staphylococcus aureus [11], 64 µg/mL (≈ 252 µM); with Staphylococcus aureus [12], 64 µg/mL (≈ 252 µM). For the same compound, the MIC in the test with Staphylococcus aureus [13] came to 64 µg/mL (≈ 252 µM); against Cutibacterium acnes [14] it was 16 µg/mL (≈ 62.9 µM); in the test on Cutibacterium acnes [15] it was 1 µg/mL (≈ 3.93 µM); against Cutibacterium acnes [16], 1 µg/mL (≈ 3.93 µM); with Cutibacterium acnes [17], 64 µg/mL (≈ 252 µM).
As for `CCNC(=S)N/N=C/C=C/c1ccco1`, the MIC in the test on Clostridioides difficile [1] was greater than 256 µg/mL; with Clostridioides difficile [2] it was 64 µg/mL (≈ 287 µM); in the test with Clostridioides difficile [3], greater than 256 µg/mL; in the test with Clostridioides difficile [4] it was 64 µg/mL (≈ 287 µM); in test [5], greater than 256 µg/mL; in [6] it was greater than 256 µg/mL. Moreover, the MIC (in test [7]; against Staphylococcus aureus [8]; with Staphylococcus aureus [9]; with Staphylococcus aureus [10]; in the test on Staphylococcus aureus [11]; against Staphylococcus aureus [12]) was greater than 256 µg/mL throughout. The MIC in the test with Staphylococcus aureus [13] was greater than 256 µg/mL; in the test on Cutibacterium acnes [14], 16 µg/mL (≈ 71.7 µM); in the test with Cutibacterium acnes [15], greater than 256 µg/mL; against Cutibacterium acnes [16], 32 µg/mL (≈ 143 µM); in the test on Cutibacterium acnes [17] it was 32 µg/mL (≈ 143 µM).
As to `CCNC(=S)N/N=C/c1ccc([N+](=O)[O-])o1`, the result (in the test with Bacillus subtilis; with Streptococcus pyogenes; in the test on Staphylococcus aureus [18]; in the test on Escherichia coli; in test [19]; in the test with Candida albicans) was Active. Also, the minimal inhibitory concentration (MIC) against Clostridioides difficile [1] came out at 64 µg/mL (≈ 264 µM); against Clostridioides difficile [2], 64 µg/mL (≈ 264 µM); in the test on Clostridioides difficile [3], 128 µg/mL (≈ 528 µM); in the test on Clostridioides difficile [4], 8 µg/mL (≈ 33 µM); in [5] it was 32 µg/mL (≈ 132 µM); in test [6] it was 64 µg/mL (≈ 264 µM). Moreover, the MIC worked out at 32 µg/mL (≈ 132 µM) in test [7]; 32 µg/mL (≈ 132 µM) against Staphylococcus aureus [8]; 16 µg/mL (≈ 66 µM) against Staphylococcus aureus [9]; 64 µg/mL (≈ 264 µM) with Staphylococcus aureus [10]; 64 µg/mL (≈ 264 µM) with Staphylococcus aureus [11]; 64 µg/mL (≈ 264 µM) against Staphylococcus aureus [12]. For the same compound, the MIC turned out to be 64 µg/mL (≈ 264 µM) with Staphylococcus aureus [13]; 16 µg/mL (≈ 66 µM) in the test with Cutibacterium acnes [14]; 32 µg/mL (≈ 132 µM) against Cutibacterium acnes [15]; 2 µg/mL (≈ 8.26 µM) against Cutibacterium acnes [16]; 32 µg/mL (≈ 132 µM) in the test on Cutibacterium acnes [17].
For the compound `CC(C)(C)NC(=S)N/N=C/C=C/c1ccc([N+](=O)[O-])o1`, the MIC is greater than 256 µg/mL against Clostridioides difficile [1]; 64 µg/mL (≈ 216 µM) with Clostridioides difficile [2]; 128 µg/mL (≈ 432 µM) against Clostridioides difficile [3]; 64 µg/mL (≈ 216 µM) in the test on Clostridioides difficile [4]; greater than 256 µg/mL in test [5]; greater than 256 µg/mL in [6]. The MIC in test [7] was greater than 256 µg/mL; in the test on Staphylococcus aureus [8] it was greater than 256 µg/mL; with Staphylococcus aureus [9], 64 µg/mL (≈ 216 µM); in the test on Staphylococcus aureus [10], 32 µg/mL (≈ 108 µM); in the test on Staphylococcus aureus [11] it was greater than 256 µg/mL; against Staphylococcus aureus [12] it was greater than 256 µg/mL. For the same compound, the minimal inhibitory concentration (MIC) is greater than 256 µg/mL against Staphylococcus aureus [13]; 16 µg/mL (≈ 54 µM) in the test on Cutibacterium acnes [14]; 32 µg/mL (≈ 108 µM) with Cutibacterium acnes [15]; 8 µg/mL (≈ 27 µM) with Cutibacterium acnes [16]; 16 µg/mL (≈ 54 µM) against Cutibacterium acnes [17].
